Calls of active or inactive are those of the source. The rule behind the calls is not given here.
Tests used:
Mus musculus [1] = species: Mus musculus; experiment: Increase in cGMP level in CD-1 mouse brain hippocampus by immunoassay; assay type: functional
Summary of the method: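 CD-1 mice given compound; brains fixed by focused microwave irradiation, and cortex, striatum and hippocampus dissected and homogenized in 0.5 N HCl, then centrifuged. cGMP in the supernatant measured by enzyme immunoassay. Unbound brain concentration taken from satellite animals. Dose-response and time-course data combined, and a linear Cbu–cGMP model fitted. The Cbu E50 is the projected Cbu giving a 50% rise in cGMP. Statistics by one-way ANOVA with Fisher's PLSD, p<0.05.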

[2] = Terminal half life in beagle dog at 5 mg/kg, po administered via gavage by LC-MS/MS analysis; assay type: ADME, organism-based, Canis lupus familiaris; settings: in vivo, read-out: beta t1/2 (converted)
Cytochrome P450 3A [3] = molecular target: T1, Cytochrome P450 3A (Homo sapiens, UniProt P08684+P20815+Q9HB55+P24462); experiment: Inhibition of recombinant human CYP3A; assay type: ADME; settings: recombinant enzyme
[4] = AUC (0 to infinity) in beagle dog at 5 mg/kg, po administered via gavage by LC-MS/MS analysis; assay type: ADME, organism-based, Canis lupus familiaris; set-up: dose 5 mg/kg, route oral, time infinity; settings: in vivo
[5] = Ratio of unbound brain concentration to unbound plasma concentration in po dosed beagle dog; assay type: ADME, organism-based, Canis lupus familiaris; settings: brain and plasma, read-out: K(p,uu,brain)
Summary of the method: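 Compound given sc to mice, iv and/or sc to rats, po to dogs and sc to monkeys; sc doses as a solution in 20% SBE-BCD + 2 molar equiv 1N HCl. Plasma, whole brain and CSF taken at matched times from 2 min to 24 h and quantified by LC-MS/MS. Fraction unbound in plasma and brain homogenate (diluted 4-fold, dilution factor 5 applied) by 6 h equilibrium dialysis against phosphate buffer at 37°C.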

Rattus norvegicus [6] = species: Rattus norvegicus; experiment: Cardiotoxicity in rat up to 1 month by microscopic method; assay type: toxicity
Rattus norvegicus [7] = experiment: Effect on habituated locomotor activity in Long Evans rat at 0.32 to 3.2 mg/kg, sc; assay type: ADME, organism-based; settings: in vivo
Summary of the method: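 Rats dosed SC at 0.32, 1.0 and 3.2 mg/kg; conditioned avoidance responding also run in combination with risperidone 0.032 mg/kg.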

Mus musculus [8] = experiment: In vivo effect on phosphorylated CREB level in CD-1 mouse brain hippocampus by immunoassay; assay type: functional, organism-based
Liver [9] = experiment: Drug metabolism in rat liver microsomes assessed as 3-(7-methyl-5-(1-methyl-5-(5-(trifluoromethyl)pyridin-2-yl)-1H-pyrazol-4-yl)imidazo[1,5-f][1,2,4]triazin-4-ylamino)propanoic acid formation at 1 to 50 uM after 1 hr by LC-MS/MS analysis; assay type: ADME, microsome
Summary of the method: (§1)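 Rat, dog or human liver microsomes or hepatocytes (P450 0.35–0.5 µM final) incubated with compound at 1, 10 or 50 µM in 100 mM phosphate buffer with 1 mM NADP regenerating system, 37°C for 1 h; quenched with 4 volumes acetonitrile, centrifuged, supernatant evaporated, reconstituted in 5% aqueous acetonitrile and analysed by reversed-phase LC.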

[10] = Cmax in Wistar Han rat at 1 mg/kg, iv by LC-MS/MS analysis; assay type: ADME, organism-based; set-up: dose 1 mg/kg, route intravenous; settings: in vivo
Summary of the method: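 Male Wistar-Han rats given single 1 mg/kg IV; beagle dogs 0.3 mg/kg IV; solution in 20% (w/v) sulfobutyl ether β-cyclodextrin with hydrochloric acid, 1 mL/kg (rat) or 0.4 mL/kg (dog). Blood via carotid artery cannula between 2 min and 24 h into EDTA tubes; plasma analysed by LC-MS/MS with positive electrospray.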

[11] = Drug metabolism in rat hepatocytes assessed as 1-(7-methyl-5-(1-methyl-5-(5-(trifluoromethyl)pyridin-2-yl)-1H-pyrazol-4-yl)imidazo[1,5-f][1,2,4]triazin-4-yl)azetidin-3-ol formation at 1 to 50 uM after 1 hr by LC-MS/MS analysis; assay type: ADME, cell-based, Hepatocyte; summary of the method: as §1
Liver [12] = experiment: Drug metabolism in dog liver microsomes assessed as 1-(7-methyl-5-(1-methyl-5-(5-(trifluoromethyl)pyridin-2-yl)-1H-pyrazol-4-yl)imidazo[1,5-f][1,2,4]triazin-4-yl)azetidin-3-ol formation at 1 to 50 uM after 1 hr by LC-MS/MS analysis; assay type: ADME, Canis lupus familiaris, microsome; summary of the method: as §1
Liver [13] = experiment: Drug metabolism in human liver microsomes assessed as 3-(7-methyl-5-(1-methyl-5-(5-(trifluoromethyl)pyridin-2-yl)-1H-pyrazol-4-yl)imidazo[1,5-f][1,2,4]triazin-4-ylamino)propanoic acid formation at 1 to 50 uM after 1 hr by LC-MS/MS analysis; assay type: ADME, microsome; summary of the method: as §1
Mus musculus [14] = species: Mus musculus; experiment: Effect on cAMP level in CD-1 mouse brain hippocampus by immunoassay; assay type: functional
Summary of the method: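 CD-1 mice dosed SC (solution in 20% SBE-β-CD with 2 molar equivalents 1N HCl, 1 mL/kg); euthanized by focused microwave irradiation of brain; cortex, striatum, hippocampus homogenized in 0.5 N HCl, centrifuged; cyclic nucleotides in supernatant by enzyme immunoassay. Unbound brain exposure from satellite animals; dose-response and time-course data combined with linear model; one-way ANOVA with Fisher's PLSD.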

Rattus norvegicus [15] = experiment: Reversal of ketamine-induced working memory deficit in Long Evans rat at 0.032 to 0.32 mg/kg, sc by radial arm maze assay
Rattus norvegicus [16] = experiment: Reversal of MK-801-induced disruption of low frequency cortical delta oscillation in Sprague-Dawley rat brain at 0.03 mg/kg, iv in early time point measured up to 55 mins by electrophysiology method; assay type: functional, organism-based
Cytochrome P450 2C19 = Cytochrome P450 2C19 (Homo sapiens, UniProt P33261); experiment: Inhibition of recombinant human CYP2C19; assay type: ADME; settings: recombinant enzyme
Sequence of Cytochrome P450 2C19 (P33261 whole entry): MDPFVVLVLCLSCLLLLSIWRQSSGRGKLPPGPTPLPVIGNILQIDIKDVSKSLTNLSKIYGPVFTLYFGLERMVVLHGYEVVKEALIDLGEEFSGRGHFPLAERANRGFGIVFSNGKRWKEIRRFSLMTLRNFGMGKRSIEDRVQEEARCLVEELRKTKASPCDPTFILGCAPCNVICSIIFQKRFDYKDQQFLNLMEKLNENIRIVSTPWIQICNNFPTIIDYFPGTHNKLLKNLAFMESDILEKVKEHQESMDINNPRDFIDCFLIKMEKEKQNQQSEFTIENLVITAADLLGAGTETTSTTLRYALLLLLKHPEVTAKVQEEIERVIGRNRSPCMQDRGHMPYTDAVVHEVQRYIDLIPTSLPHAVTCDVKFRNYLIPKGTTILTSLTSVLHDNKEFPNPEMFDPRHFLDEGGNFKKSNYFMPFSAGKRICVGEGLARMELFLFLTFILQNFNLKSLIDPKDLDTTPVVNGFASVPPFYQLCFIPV

Rattus norvegicus [17] = experiment: Reversal of ketamine-induced working memory deficit in Long Evans rat assessed as unbound brain concentration required to show effect at 0.32 mg/kg, sc by radial arm maze assay; assay type: functional, organism-based
Summary of the method: (§2)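 Rats trained in a radial arm maze working-memory task, with deficit induced by ketamine. Compound dosed sc; errors compared with vehicle + ketamine. N = 20–23 per group, Hochberg test. Cbu at the tested doses estimated from satellite pharmacokinetic animals.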

Cytochrome P450 3A [18] = molecular target: T1, Cytochrome P450 3A; experiment: Time-dependant inhibition of recombinant human CYP3A; assay type: ADME; settings: recombinant enzyme
Canis familiaris = experiment: Toxicity in dog assessed as effect on vasculature up to 15 mg/kg/day, po for 14 days by microscopic method; assay type: organism-based, Canis lupus familiaris; settings: in vivo, 336 h
Rattus norvegicus [19] = experiment: Reversal of ketamine-induced working memory deficit in Long Evans rat at 1 mg/kg, sc by radial arm maze assay; assay type: functional, organism-based; summary of the method: as §2

Cc1nc(-c2cnn(C)c2-c2ccc(C(F)(F)F)cn2)c2c(N3CCC3)ncnn12 [PF-05180999]
Activity (Mus musculus [1]): Dose-dependent effect | half-life [2]: 4.1 h | inhibition (INH) (Cytochrome P450 3A [3]): Not Active | AUC(0-inf) [4]: 4120 ng·h/mL | Kp uu [5]: 0.58 | Activity (Rattus norvegicus [6]): Non-Toxic | Activity (Rattus norvegicus [7]): Non-Toxic | Activity (Mus musculus [8]): inactive | Drug metabolism (Liver [9]): Metabolite_Detected | Cmax [10]: 1020 ng/mL | Drug metabolism [11]: Metabolite_Detected | Drug metabolism (Liver [12]): Metabolite_Detected | Drug metabolism (Liver [13]): Metabolite_Detected | Activity (Mus musculus [14]): inactive | Activity (Rattus norvegicus [15]): Active | Activity (Rattus norvegicus [16]): Active | inhibition (INH) (Cytochrome P450 2C19): Not Active | Drug uptake(free) (Rattus norvegicus [17]): 12.5 nM | TDI (Cytochrome P450 3A [18]): Not Active | Activity (Canis familiaris): Non-Toxic | Activity (Rattus norvegicus [19]): inactive

Source: ChEMBL document CHEMBL4024790 (J Med Chem, 2018)
